Consider one compound from ChEMBL document CHEMBL4406794, “N-(7-Cyano-6-(4-fluoro-3-(2-(3-(trifluoromethyl)phenyl)acetamido)phenoxy)benzo[d]thiazol-2-yl)cyclopropanecarboxamide (TAK-632) Analogues as Novel Necroptosis Inhibitors by Targeting Receptor-Interacting Protein Kinase 3 (RIPK3): Synthesis, Structure-Activity Relationships, and in Vivo Efficacy” (J Med Chem, 2019).

The test system of one series is HT-29. The series can be described thus: Effect on TNFalpha/cycloheximide-induced apoptosis in human HT-29 cells at 3 uM treated prior to TNFalpha/cycloheximide stimulation and measured after 20 hrs by cell-Titer Glo luminescent cell viability assay. As to conditions: ht-29, 20 h. The format is cell-based. A digest of the protocol: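 HT-29 cells pretreated with compound at 3 μM or DMSO, then given TNF-α 20 ng/mL with either cycloheximide 5 μg/mL (TC) or Smac mimetic 10 nM (TS) for 20 h. Viability read by CellTiter-Glo luminescence.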

Series [1] is described as follows: Apparent volume of distribution at steady state in Sprague-Dawley rat at 1 mg/kg, iv by LC-tandem mass spectrometry analysis. The settings on record: in vivo, read-out: Vdss(app). The series is classed as ADME, organism-based. A digest of the protocol: (§1)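 Male Sprague-Dawley rats dosed once i.v. at 1 mg/kg or intragastrically at 5 mg/kg. Compound dissolved in 5% DMSO, 10% Tween 80, 75% physiological saline at 0.2 and 1 mg/mL. Blood taken at several time points, plasma spun at 4 °C, stored at -80 °C, assayed by LC/MS/MS. Parameters from individual animals by noncompartmental analysis.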

The nature of series [2]: Oral bioavailability in Sprague-Dawley rat at 5 mg/kg by LC-tandem mass spectrometry analysis. The format is ADME, organism-based. As to conditions: in vivo. A digest of the protocol: as §1
Series [3] addresses RAF proto-oncogene serine/threonine-protein kinase (Homo sapiens) (UniProt P04049). The series can be described thus: Inhibition of wild-type human partial length RAF1 (I330 to T640 residues) expressed in bacterial expression system assessed as enzyme remaining activity at 1000 nM by Kinomescan method relative to control.
The target of series [4] is Glycogen synthase kinase-3 beta (Homo sapiens) (UniProt P49841). The series can be described thus: Inhibition of wild-type human full length GSK3B (M1 to T433 residues) expressed in mammalian expression system assessed as enzyme remaining activity at 1000 nM by Kinomescan method relative to control.
Chain of Glycogen synthase kinase-3 beta (Homo sapiens) (P49841 whole entry, looked up, the tested form may be a part): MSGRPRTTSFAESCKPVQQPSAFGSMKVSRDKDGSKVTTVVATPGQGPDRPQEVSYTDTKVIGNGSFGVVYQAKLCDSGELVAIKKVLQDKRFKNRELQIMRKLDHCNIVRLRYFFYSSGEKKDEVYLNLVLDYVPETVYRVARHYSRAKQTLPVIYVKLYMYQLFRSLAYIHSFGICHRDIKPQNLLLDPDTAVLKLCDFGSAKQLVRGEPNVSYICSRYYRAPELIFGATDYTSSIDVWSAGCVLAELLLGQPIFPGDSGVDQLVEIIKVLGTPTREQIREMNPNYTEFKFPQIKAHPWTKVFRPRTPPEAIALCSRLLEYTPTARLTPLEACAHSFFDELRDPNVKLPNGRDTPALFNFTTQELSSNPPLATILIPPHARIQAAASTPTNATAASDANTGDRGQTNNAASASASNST
In series [5] the target is Mitogen-activated protein kinase 3 (Homo sapiens) (UniProt P27361). The series can be described thus: Inhibition of wild-type human full length ERK1 (M1 to P379 residues) expressed in bacterial expression system assessed as enzyme remaining activity at 1000 nM by Kinomescan method relative to control.
Chain of Mitogen-activated protein kinase 3 (Homo sapiens) (P27361 whole entry, the tested form may be a part): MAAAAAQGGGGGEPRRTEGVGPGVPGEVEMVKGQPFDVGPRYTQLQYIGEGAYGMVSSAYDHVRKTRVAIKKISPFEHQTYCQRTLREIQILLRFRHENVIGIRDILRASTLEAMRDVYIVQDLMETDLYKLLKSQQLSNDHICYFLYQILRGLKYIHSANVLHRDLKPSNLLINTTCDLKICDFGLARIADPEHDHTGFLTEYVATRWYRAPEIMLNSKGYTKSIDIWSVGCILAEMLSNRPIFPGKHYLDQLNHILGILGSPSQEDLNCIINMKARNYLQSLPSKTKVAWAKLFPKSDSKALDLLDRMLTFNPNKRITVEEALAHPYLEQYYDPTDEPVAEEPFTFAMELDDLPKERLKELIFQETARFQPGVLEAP
Series [6] deals with MAP kinase-activated protein kinase 2 (Homo sapiens) (UniProt P49137). The series can be described thus: Inhibition of wild-type human partial length MAPKAPK2 (V48 to D345 residues) expressed in bacterial expression system assessed as enzyme remaining activity at 1000 nM by Kinomescan method relative to control.
Chain of MAP kinase-activated protein kinase 2 (Homo sapiens) (P49137 whole entry, looked up, the tested form may be a part): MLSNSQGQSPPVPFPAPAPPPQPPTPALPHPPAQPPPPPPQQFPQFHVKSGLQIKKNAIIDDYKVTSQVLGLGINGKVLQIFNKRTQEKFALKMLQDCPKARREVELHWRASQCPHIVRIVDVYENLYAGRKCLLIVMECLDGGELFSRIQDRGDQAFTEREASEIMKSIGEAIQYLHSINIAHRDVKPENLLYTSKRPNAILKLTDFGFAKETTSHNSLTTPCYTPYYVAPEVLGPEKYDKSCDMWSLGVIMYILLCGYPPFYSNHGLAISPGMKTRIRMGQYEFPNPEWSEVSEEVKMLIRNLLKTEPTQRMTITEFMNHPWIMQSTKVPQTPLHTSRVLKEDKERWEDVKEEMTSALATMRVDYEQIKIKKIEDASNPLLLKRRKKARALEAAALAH
Series [7] concerns the target Receptor-interacting serine/threonine-protein kinase 3 (Homo sapiens, UniProt Q9Y572). The series can be described thus: Inhibition of RIPK3 phosphorylation in TNFalpha/smac mimetic/Z-VAD-fmk stimulated human HT-29 cells at 1 uM treated prior to TNFalpha/smac mimetic/Z-VAD-fmk stimulation and measured after 2 to 4 hrs by SDS-PAGE based immunoblot assay. The format is cell-based.

Series [8] deals with Cyclin-dependent kinase 3 (Homo sapiens) (UniProt Q00526). The series can be described thus: Inhibition of wild-type human full length CDK3 (M1 to H305 residues) expressed in bacterial expression system assessed as enzyme remaining activity at 1000 nM by Kinomescan method relative to control.
Chain of Cyclin-dependent kinase 3 (Homo sapiens) (Q00526 whole entry, looked up, the tested form may be a part): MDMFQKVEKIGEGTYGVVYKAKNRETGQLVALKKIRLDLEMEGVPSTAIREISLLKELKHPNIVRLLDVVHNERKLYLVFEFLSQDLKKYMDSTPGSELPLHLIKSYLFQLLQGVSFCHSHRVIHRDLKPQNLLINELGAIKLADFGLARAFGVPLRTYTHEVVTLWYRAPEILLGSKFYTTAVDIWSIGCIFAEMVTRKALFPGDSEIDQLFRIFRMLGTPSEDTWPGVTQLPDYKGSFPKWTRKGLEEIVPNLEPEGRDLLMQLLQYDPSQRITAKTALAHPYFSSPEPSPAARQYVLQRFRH
Series [9] can be described thus: Tmax in Sprague-Dawley rat at 1 mg/kg, iv by LC-tandem mass spectrometry analysis. The series is classed as ADME, organism-based. As to conditions: in vivo. The method, boiled down: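 Male Sprague-Dawley rats received compound iv (1 mg/kg) or intragastrically (5 mg/kg). The vehicle was 5% DMSO, 10% Tween 80 and 75% saline, at 0.2 or 1 mg/mL. Blood was sampled at several time points and centrifuged at 4 °C. Plasma was stored at -80 °C and analysed by LC/MS/MS. Parameters were derived by noncompartmental analysis of individual animal data.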

A short description of series [10]: Half-life in Sprague-Dawley rat at 5 mg/kg, po by LC-tandem mass spectrometry analysis. The settings on record: in vivo. The format is ADME, organism-based. A digest of the protocol:
as §1

Series [11] concerns Serine/threonine-protein kinase B-raf (Homo sapiens), P15056 [V600E]. The series can be described thus: Inhibition of human partial length BRAF V600E mutant (S429 to E741 residues) expressed in mammalian expression system assessed as enzyme remaining activity at 1000 nM by Kinomescan method relative to control.
Chain of Serine/threonine-protein kinase B-raf (Homo sapiens), P15056 [V600E] (P15056 whole entry V600E, the tested form may be a part): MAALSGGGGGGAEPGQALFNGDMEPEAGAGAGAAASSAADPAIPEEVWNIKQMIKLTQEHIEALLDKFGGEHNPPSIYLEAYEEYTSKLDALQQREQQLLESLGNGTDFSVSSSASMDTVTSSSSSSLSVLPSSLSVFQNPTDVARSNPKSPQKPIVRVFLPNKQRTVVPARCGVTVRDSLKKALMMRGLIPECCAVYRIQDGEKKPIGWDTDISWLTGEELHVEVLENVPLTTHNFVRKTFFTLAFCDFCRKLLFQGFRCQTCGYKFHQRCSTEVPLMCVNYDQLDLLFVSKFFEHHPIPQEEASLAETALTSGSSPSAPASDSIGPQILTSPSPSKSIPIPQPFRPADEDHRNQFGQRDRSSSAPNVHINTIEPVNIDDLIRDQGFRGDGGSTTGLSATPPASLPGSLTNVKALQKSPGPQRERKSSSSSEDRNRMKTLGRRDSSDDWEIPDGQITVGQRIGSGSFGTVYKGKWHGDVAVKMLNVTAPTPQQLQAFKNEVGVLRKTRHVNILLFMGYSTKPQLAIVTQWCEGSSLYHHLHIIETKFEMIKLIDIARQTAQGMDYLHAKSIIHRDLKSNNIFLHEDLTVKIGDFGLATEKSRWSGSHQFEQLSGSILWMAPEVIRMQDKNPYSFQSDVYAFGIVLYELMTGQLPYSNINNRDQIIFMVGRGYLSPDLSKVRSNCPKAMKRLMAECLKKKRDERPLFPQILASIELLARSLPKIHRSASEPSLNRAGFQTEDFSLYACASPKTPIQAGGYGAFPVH
Series [12] has as its system Mus musculus. The series can be described thus: Protection against TNFalpha/Z-VAD-fmk-induced C57BL/6J mouse model of systemic inflammatory response syndrome assessed as increase in mouse survial at 5 to 50 mg/kg, po administered via gavage 2 hrs prior to Z-VAD-fmk addition for 15 mins followed by TNFalpha stimulation for 1 hr and subsequent Z-VAD-fmk addition meaured up to 50 hrs post TNFalpha stimulation. The series is classed as functional, organism-based. The method, boiled down: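 Female C57BL/6 mice, fasted overnight, n=10 per group. Compound given by oral gavage at 5, 25 or 50 mg/kg 2 h before TNF. z-VAD-fmk 180 µg i.p., then 15 min later mTNF-α 400 µg/kg i.v. in endotoxin-free PBS, then a further 70 µg z-VAD-fmk i.p. 1 h later. Body temperature and survival followed, compared with vehicle by one-way ANOVA.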

For series [13], the target named is Cyclin-dependent kinase 2 (Homo sapiens) (UniProt P24941). The series can be described thus: Inhibition of wild-type human full length CDK2 (M1 to L298 residues) expressed in bacterial expression system assessed as enzyme remaining activity at 1000 nM by Kinomescan method relative to control.
The target of series [14] is Epidermal growth factor receptor (Homo sapiens) (UniProt P00533). The series can be described thus: Inhibition of wild-type human partial length EGFR (R669 to V1011 residues) expressed in bacterial expression system assessed as enzyme remaining activity at 1000 nM by Kinomescan method relative to control. The method, boiled down:
(§2)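 KINOMEscan binding competition. […] Incubation was 1 h at room temperature with shaking, then bead wash and elution with 0.5 μM nonbiotinylated ligand for 30 min. Eluted kinase was quantified by qPCR. Compound was diluted from 40× DMSO stocks to 1000 nM final.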

Series [15] is described as follows: Half-life in Sprague-Dawley rat at 1 mg/kg, iv by LC-tandem mass spectrometry analysis. The series is classed as ADME, organism-based. As to conditions: in vivo. The method, boiled down:
as §1

Series [16] is described as follows: Cmax in Sprague-Dawley rat at 5 mg/kg, po by LC-tandem mass spectrometry analysis. The format is ADME, organism-based. More on the design: dose 5 mg/kg, route oral. The settings on record: in vivo. A digest of the protocol: as §1
Series [17] deals with Epidermal growth factor receptor (Homo sapiens), P00533 [L858R]. The series can be described thus: Inhibition of wild-type human partial length EGFR L858R mutant (R669 to V1011 residues) expressed in bacterial expression system assessed as enzyme remaining activity at 1000 nM by Kinomescan method relative to control. The method, boiled down: as §2
Series [18] has as its target Serine/threonine-protein kinase B-raf (Homo sapiens) (UniProt P15056). The series can be described thus: Inhibition of wild-type human partial length BRAF (S429 to E741 residues) expressed in mammalian expression system assessed as enzyme remaining activity at 1000 nM by Kinomescan method relative to control.
The subject of series [19] is Mus musculus. The series can be described thus: Protection against TNFalpha/Z-VAD-fmk-induced C57BL/6J mouse model of systemic inflammatory response syndrome at 5 mg/kg, po administered via gavage 2 hrs prior to Z-VAD-fmk addition for 15 mins followed by TNFalpha stimulation for 1 hr and subsequent Z-VAD-fmk addition meaured up to 50 hrs post TNFalpha stimulation relative to control. The format is functional. A digest of the protocol: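 Overnight-fasted C57BL/6 female mice, n=10 per group. Test compound was given by oral gavage 2 h before mTNF-α. z-VAD-fmk (180 µg) was injected ip, then 15 min later mTNF-α in endotoxin-free PBS was injected iv (400 µg/kg). A second z-VAD-fmk dose (70 µg) was given ip 1 h after TNF. Body temperature and survival were followed against vehicle. One-way ANOVA was used.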

Molecules are shown by their SMILES. Active and inactive are the calls of the source. The rule behind the calls is not given here.

Chain of RAF proto-oncogene serine/threonine-protein kinase (Homo sapiens) (P04049 whole entry, the tested form may be a part): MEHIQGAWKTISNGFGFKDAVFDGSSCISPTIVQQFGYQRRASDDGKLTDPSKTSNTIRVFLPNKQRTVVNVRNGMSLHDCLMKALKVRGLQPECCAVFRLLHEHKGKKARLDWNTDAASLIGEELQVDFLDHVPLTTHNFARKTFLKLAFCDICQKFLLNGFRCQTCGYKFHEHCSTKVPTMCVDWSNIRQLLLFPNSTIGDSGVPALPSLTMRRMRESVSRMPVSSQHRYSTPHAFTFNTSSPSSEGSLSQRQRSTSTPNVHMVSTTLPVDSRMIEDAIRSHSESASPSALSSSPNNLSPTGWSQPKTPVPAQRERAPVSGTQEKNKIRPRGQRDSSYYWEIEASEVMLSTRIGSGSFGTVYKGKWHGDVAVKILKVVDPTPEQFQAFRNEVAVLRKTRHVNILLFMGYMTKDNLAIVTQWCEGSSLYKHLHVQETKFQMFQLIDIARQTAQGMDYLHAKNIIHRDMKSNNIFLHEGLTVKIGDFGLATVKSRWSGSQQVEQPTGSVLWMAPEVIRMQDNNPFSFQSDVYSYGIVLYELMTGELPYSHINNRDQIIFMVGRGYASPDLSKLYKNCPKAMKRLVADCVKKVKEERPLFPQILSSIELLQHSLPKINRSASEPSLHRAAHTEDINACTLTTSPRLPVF
Chain of Serine/threonine-protein kinase B-raf (Homo sapiens) (P15056 whole entry, the tested form may be a part): as the sequence (P15056 whole entry V600E, the tested form may be a part) above, with E600V counted along it
Chain of Receptor-interacting serine/threonine-protein kinase 3 (Q9Y572 whole entry, looked up): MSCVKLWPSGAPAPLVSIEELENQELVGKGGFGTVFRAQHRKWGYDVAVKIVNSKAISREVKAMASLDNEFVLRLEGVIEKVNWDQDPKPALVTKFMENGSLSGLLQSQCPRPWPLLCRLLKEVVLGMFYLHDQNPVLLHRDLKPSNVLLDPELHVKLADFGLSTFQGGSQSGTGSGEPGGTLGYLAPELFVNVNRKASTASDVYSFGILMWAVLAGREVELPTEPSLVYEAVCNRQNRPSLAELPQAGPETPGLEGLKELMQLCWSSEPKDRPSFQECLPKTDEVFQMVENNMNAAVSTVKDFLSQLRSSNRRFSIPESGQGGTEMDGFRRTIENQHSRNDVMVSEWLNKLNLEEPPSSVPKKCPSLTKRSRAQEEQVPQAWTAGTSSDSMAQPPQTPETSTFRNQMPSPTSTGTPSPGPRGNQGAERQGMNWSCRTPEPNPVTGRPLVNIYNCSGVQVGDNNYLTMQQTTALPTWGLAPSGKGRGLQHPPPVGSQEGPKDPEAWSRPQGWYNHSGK

A word on the bioavailability: it is the share of a dose that reaches the circulation, judged against a reference dose that is usually intravenous. High values mean much systemic uptake, low ones little systemic uptake. For orientation: Tmax means the time from dosing to the highest level. Broadly, the half-life is the time in which the quantity being followed falls by half. A high value points to slow decline. A word on the Cmax: it is the maximum level reached in the sampled fluid or tissue. Consider `O=C(Nc1cccc(Br)c1)Nc1cc(Oc2ccc3nc(NC(=O)C4CC4)sc3c2)ccc1F`, for which the Activity entry in the series with HT-29 was “Non-Toxic”; in series [3], 13%; in series [4], 100%; in series [5] it was 100%; in series [6], 100%; in [8], 96%. For the same compound, the Activity is 1.8% in series [11]; 93% in series [13]; 33% in [14]; 61% in series [17]; 3.6% in series [18]; 90% with Mus musculus [19]. In addition, the Vd in series [1] stood at 3.49 L/kg. The compound further gave a bioavailability in series [2] of 25.2%. In addition, the inhibition result in series [7] is “Active”. In addition, the Tmax in series [9] came out at 4.98 min. For the same compound, the half-life in [10] is 15.2 h; in series [15] it was 15.4 h. The outcome in the series with Mus musculus [12] was Active. Further, in [16], the Cmax was 345 ng/mL.
